From ChEMBL document CHEMBL1828601, “Small molecule peptidomimetic inhibitors of importin α/β mediated nuclear transport” (Bioorg Med Chem, 2010) come the findings set out here.

The source made the active and inactive calls. How the calls were made is not given here.

Test [1] deals with FGM. Kind of test: Inhibition of importin alpha/beta-mediated nuclear transportation of Alexa555-BSA-NLS in human FGM cell nucleus at 500 uM after 30 mins by fluorescence microscopy. It counts as cell-based.
The test system of test [2] is FGM. In words: Inhibition of importin alpha/beta-mediated nuclear transportation of Alexa555-GST-M9 in human FGM cell nucleus at 500 uM after 30 mins by fluorescence microscopy. It counts as cell-based. In a few lines: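 Transportin-dependent import measured the same way in permeabilized FGM cells, with 0.5 μM Alexa555-GST-M9 cargo in place of BSA-NLS. Conditions: 3 mg/ml HeLa cytosol, ATP-regenerating system, 0.2 mM GTP, 1% DMSO, 30 min at 30°C. Positive control was 1 mg/ml WGA. Nuclear cargo fluorescence quantified per nucleus by automated imaging.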

Regarding `NCCCCNC(=O)[C@@H]1CN(C(=O)[C@@H](N)CCc2ccccc2)C[C@H]1C(=O)NCCc1ccc2ccccc2c1`, the inhibition entry in the test on FGM [1] and in the test on FGM [2] was “inactive” throughout.
For the molecule `NCCCCNC(=O)[C@@H]1CN(C(=O)[C@@H](N)CO)C[C@H]1C(=O)NCCc1ccc2ccccc2c1`, the inhibition entry with FGM [1] and in the test with FGM [2] was “inactive” each time.
As for `CC[C@H](C)[C@H](N)C(=O)N1C[C@@H](C(=O)NCCCCN)[C@H](C(=O)NCCc2ccc3ccccc3c2)C1`, the inhibition result with FGM [1] and with FGM [2] was “inactive” each time.
Turning to `NCCCCNC(=O)[C@@H]1CN(C(=O)[C@@H](N)Cc2c[nH]c3ccccc23)C[C@H]1C(=O)NCCc1ccc2ccccc2c1`, the inhibition entry with FGM [1] and in the test with FGM [2] was “Active” each time.
Regarding `N[C@@H](Cc1cnc[nH]1)C(=O)N1C[C@@H](C(=O)NCCc2c[nH]cn2)[C@H](C(=O)NCCc2c[nH]c3ccccc23)C1`, the inhibition result with FGM [1] and with FGM [2] was “inactive” in each case.
Take `CC[C@H](C)[C@H](NC(=O)c1ccc(NC(=O)[C@@H](N)Cc2ccc3ccccc3c2)c(OCc2c[nH]cn2)c1)C(=O)O`: the inhibition entry in the test with FGM [1] and in the test with FGM [2] was “Active” in each case.
On to `N[C@@H](Cc1ccc(O)cc1)C(=O)Nc1ccc(C(=O)N[C@@H](CCc2ccccc2)C(=O)O)cc1OCc1ccc(Cl)cc1`, for which the inhibition entry in the test with FGM [1] and with FGM [2] was “Active” in each case.
For the molecule `N[C@@H](CCc1ccccc1)C(=O)Nc1ccc(C(=O)N[C@@H](CCc2ccccc2)C(=O)O)cc1OCc1ccc(Cl)cc1`, the inhibition result in the test with FGM [1] and in the test on FGM [2] was “Active” throughout.
As for `C[C@H](N)C(=O)N1C[C@@H](C(=O)NCCCCN)[C@H](C(=O)NCCc2ccc3ccccc3c2)C1`, the inhibition result with FGM [1] and with FGM [2] was “inactive” in each case.
`NCCCCNC(=O)[C@@H]1CN(C(=O)[C@@H](N)Cc2ccc(O)cc2)C[C@H]1C(=O)NCCc1ccc2ccccc2c1`: the inhibition result in the test on FGM [1] and in the test with FGM [2] was “inactive” each time.
For the molecule `N[C@@H](Cc1ccc2ccccc2c1)C(=O)Nc1ccc(C(=O)N[C@@H](CCc2ccccc2)C(=O)O)cc1OCc1ccc(Cl)cc1`, the inhibition entry in the test with FGM [1] and in the test on FGM [2] was “inactive” each time.
`CC[C@H](N)C(=O)Nc1ccc(C(=O)N[C@H](C(=O)O)[C@@H](C)CC)cc1OCc1c[nH]cn1`: the inhibition entry in the test on FGM [1] and in the test on FGM [2] was “inactive” each time.
As for `CC[C@H](C)[C@H](NC(=O)c1ccc(NC(=O)CN)c(OCc2c[nH]cn2)c1)C(=O)O`, the inhibition result with FGM [1] and in the test with FGM [2] was “inactive” each time.
Consider `N[C@@H](Cc1ccccc1)C(=O)N1C[C@@H](C(=O)NCCc2c[nH]cn2)[C@H](C(=O)NCCc2c[nH]c3ccccc23)C1`, for which the inhibition result in the test on FGM [1] and in the test with FGM [2] was “Active” throughout.
Turning to `N[C@@H](CC(=O)O)C(=O)Nc1ccc(C(=O)N[C@@H](CCc2ccccc2)C(=O)O)cc1OCc1ccc(Cl)cc1`, the inhibition entry in the test on FGM [1] and in the test on FGM [2] was “Active” throughout.
As for `CC(C)[C@H](N)C(=O)N1C[C@@H](C(=O)NCCCCN)[C@H](C(=O)NCCc2ccc3ccccc3c2)C1`, the inhibition entry with FGM [1] and with FGM [2] was “inactive” throughout.
On to `N[C@@H](Cc1ccccc1)C(=O)Nc1ccc(C(=O)N[C@@H](CCc2ccccc2)C(=O)O)cc1OCc1ccc(Cl)cc1`, for which the inhibition result with FGM [1] and in the test on FGM [2] was “Active” each time.
Take `NCCCCNC(=O)[C@@H]1CN(C(=O)[C@@H](N)CCc2ccc(Cl)cc2)C[C@H]1C(=O)NCCc1ccc2ccccc2c1`: the inhibition result with FGM [1] and in the test with FGM [2] was “inactive” in each case.
For the molecule `COc1ccc(C[C@H](N)C(=O)N2C[C@@H](C(=O)NCCCCN)[C@H](C(=O)NCCc3ccc4ccccc4c3)C2)cc1`, the inhibition result in the test with FGM [1] and in the test on FGM [2] was “inactive” in each case.
